The source of these data is ChEMBL document CHEMBL1151204, “Hypoglycemic effect and antioxidant potential of kaempferol-3,7-O-(alpha)-dirhamnoside from Bauhinia forficata leaves” (J Nat Prod, 2004).

Assay [1] has as its system Rattus norvegicus. Description: Hypoglycemic activity in diabetic 16 hrs fasted Wistar rat assessed as reduction in alloxan-induced serum glucose level at 50 mg/kg, po after 3 hrs by glucose oxidase method. The class given is functional. The procedure, abridged: (§1)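 Male Wistar rats, 160–190 g. Alloxan monohydrate 60 mg/kg i.v. in 0.9% NaCl given after an overnight fast. Rats with serum glucose 25–30.5 mmol/L at 72 h were fasted and randomized to diabetic, vehicle (0.5 mL 1% EtOH–H2O) or compound groups. Compound given by oral gavage. Retro-orbital serum glucose by glucose oxidase at 0, 1, 2 and 3 h. Mean ± SEM, n = 6 in duplicate, compared with 0 h.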

The nature of assay [2]: Antioxidant activity in 1-alpha-phosphatidylcholine liposome assessed as inhibition of ascorbyl radical-induced lipid peroxidation by TBARS assay. The class given is functional. Summed up: (§2)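 Egg-yolk phosphatidylcholine or soybean asolectin bilayer liposomes made by cholate/deoxycholate solubilisation then dialysis; lipid 12.5 mg/mL. Ascorbyl-radical peroxidation started with 25 µM FeSO4 plus 500 µM ascorbate. TBARS read with extinction coefficient 1.56 × 10^5 M-1 cm-1; IC50 derived; mean ± SEM, n = 3 in duplicate.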

Assay [3] has as its system Rattus norvegicus. Briefly: Hypoglycemic activity in normal 16 hrs fasted Wistar rat assessed as reduction in serum glucose level at 100 mg/kg, po after 1 hr by glucose oxidase method. The class given is functional. Summed up:
(§3)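 Male Wistar rats, 160–190 g, fasted ≥16 h with free water. Groups: control, vehicle (0.5 mL 1% EtOH–H2O) and compound by oral gavage. Retro-orbital blood drawn and centrifuged; serum glucose by glucose oxidase at 0, 1, 2 and 3 h. Mean ± SEM, n = 6 in duplicate, compared with the 0 h value.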

Assay [4] relates to Rattus norvegicus. Briefly: Hypoglycemic activity in normal 16 hrs fasted Wistar rat assessed as reduction in serum glucose level at 200 mg/kg, po after 2 hrs by glucose oxidase method. The class given is functional. The procedure, abridged:
as §3

In assay [5] the test system is Rattus norvegicus. Briefly: Hypoglycemic activity in 16 hrs fasted Wistar rat assessed as reduction in serum glucose level at 100 mg/kg, po measured after 30 mins of glucose challenge by oral glucose tolerance test. The class given is functional. The procedure, abridged:
(§4)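 Male Wistar rats, 160–190 g, fasted ≥16 h with water allowed. Oral gavage of glucose 4 g/kg alone or with compound 100 mg/kg. Controls: untreated rats and tolbutamide 100 mg/kg. Blood drawn from the retro-orbital plexus before and at 30, 60, 90 and 180 min after the load. Serum glucose by glucose oxidase; mean ± SEM, n = 3 in duplicate.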

Assay [6] concerns Liver microsomes. Description: Antioxidant activity in Wistar rat liver microsomes assessed as inhibition of hydroxyl radical-induced lipid peroxidation by TBARS assay. The class given is functional, Microsome. The procedure, abridged: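 Male Wistar rat liver microsomes, isolated by differential centrifugation with calcium aggregation and stored at -70 °C, at 2 mg protein/mL in 0.1 M KH2PO4 pH 7.4. Hydroxyl-radical peroxidation started with 25 µM FeCl2, 2.8 mM H2O2 and 100 µM sodium ascorbate. TBARS read with extinction coefficient 1.56 × 10^5 M-1 cm-1; IC50 derived; mean ± SEM, n = 3 in duplicate.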

The subject of assay [7] is Lung. Briefly: Antioxidant activity in Wistar rat lung assessed as half maximal inhibition of myeloperoxidase. The class given is functional, tissue-based. The procedure, abridged:
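Enzyme source: rat lung homogenised in ice-cold phosphate buffer. Activity was read as the slope of absorbance at 450 nm with o-dianisidine-2HCl and H2O2 and converted to units against a standard curve of commercial enzyme. Each concentration point was monitored kinetically, and the concentration giving half-maximal inhibition (K0.5) was taken from the inhibition curve.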

In assay [8] the test system is Rattus norvegicus. Briefly: Hypoglycemic activity in diabetic 16 hrs fasted Wistar rat assessed as reduction in alloxan-induced serum glucose level at 100 mg/kg, po after 1 hr by glucose oxidase method. The class given is functional. The procedure, abridged:
as §1

Assay [9] relates to Rattus norvegicus. Briefly: Hypoglycemic activity in 16 hrs fasted Wistar rat assessed as reduction in serum glucose level at 100 mg/kg, po measured after 60 mins of glucose challenge by oral glucose tolerance test. The class given is functional. Summed up:
as §4

The test system of assay [10] is Rattus norvegicus. Description: Hypoglycemic activity in normal 16 hrs fasted Wistar rat assessed as reduction in serum glucose level at 50 mg/kg, po after 2 hrs by glucose oxidase method. The class given is functional. The procedure, abridged: as §3
Assay [11] relates to Rattus norvegicus. Briefly: Hypoglycemic activity in normal 16 hrs fasted Wistar rat assessed as reduction in serum glucose level at 50 mg/kg, po after 3 hrs by glucose oxidase method. The class given is functional. Summed up:
as §3

Assay [12] has as its system Liver microsomes. Briefly: Antioxidant activity in Wistar rat liver microsomes assessed as inhibition of ascorbyl radical-induced lipid peroxidation by TBARS assay. The class given is functional, Microsome. The procedure, abridged: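 Microsomes from male Wistar rat liver, isolated by differential centrifugation with calcium aggregation and stored at -70 °C; protein by Lowry, fixed at 2 mg/mL. Ascorbyl-radical peroxidation started with 25 µM FeSO4 plus 500 µM ascorbate. TBARS read with extinction coefficient 1.56 × 10^5 M-1 cm-1; IC50 derived; mean ± SEM, n = 3 in duplicate.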

For assay [13], the system named is Lung. Description: Antioxidant activity in Wistar rat lung assessed as maximal inhibition of myeloperoxidase at 400 uM.
For assay [14], the system named is Rattus norvegicus. Description: Hypoglycemic activity in diabetic 16 hrs fasted Wistar rat assessed as reduction in alloxan-induced serum glucose level at 50 mg/kg, po after 1 hr by glucose oxidase method. The class given is functional. The procedure, abridged: as §1
Assay [15] has as its system Rattus norvegicus. Description: Hypoglycemic activity in diabetic 16 hrs fasted Wistar rat assessed as reduction in alloxan-induced serum glucose level at 100 mg/kg, po after 2 hrs by glucose oxidase method. The class given is functional. The procedure, abridged:
as §1

Assay [16] has as its system Rattus norvegicus. Description: Hypoglycemic activity in normal 16 hrs fasted Wistar rat assessed as reduction in serum glucose level at 200 mg/kg, po after 1 hr by glucose oxidase method. The class given is functional. Summed up: as §3
The subject of assay [17] is Rattus norvegicus. Briefly: Hypoglycemic activity in normal 16 hrs fasted Wistar rat assessed as reduction in serum glucose level at 100 mg/kg, po after 3 hrs by glucose oxidase method. The class given is functional. The procedure, abridged:
as §3

The subject of assay [18] is Rattus norvegicus. Briefly: Hypoglycemic activity in 16 hrs fasted Wistar rat assessed as reduction in serum glucose level at 100 mg/kg, po measured after 90 mins of glucose challenge by oral glucose tolerance test. The class given is functional. Summed up:
as §4

Assay [19] relates to Rattus norvegicus. Description: Hypoglycemic activity in diabetic 16 hrs fasted Wistar rat assessed as reduction in alloxan-induced serum glucose level at 200 mg/kg, po after 3 hrs by glucose oxidase method. The class given is functional. Summed up: as §1
Assay [20] concerns Rattus norvegicus. Briefly: Hypoglycemic activity in 16 hrs fasted Wistar rat assessed as reduction in serum glucose level at 100 mg/kg, po measured after 180 mins of glucose challenge by oral glucose tolerance test. The class given is functional. The procedure, abridged: as §4
In assay [21] the test system is Rattus norvegicus. Description: Hypoglycemic activity in normal 16 hrs fasted Wistar rat assessed as reduction in serum glucose level at 100 mg/kg, po after 2 hrs by glucose oxidase method. The class given is functional. Summed up: as §3
In assay [22] the test system is Rattus norvegicus. Briefly: Hypoglycemic activity in diabetic 16 hrs fasted Wistar rat assessed as reduction in alloxan-induced serum glucose level at 200 mg/kg, po after 2 hrs by glucose oxidase method. The class given is functional. The procedure, abridged:
as §1

Assay [23] is described as follows: Antioxidant activity in asolectin liposome assessed as inhibition of ascorbyl radical-induced lipid peroxidation by TBARS assay. The class given is functional. The procedure, abridged: as §2
Assay [24] deals with Rattus norvegicus. Description: Hypoglycemic activity in diabetic 16 hrs fasted Wistar rat assessed as reduction in alloxan-induced serum glucose level at 200 mg/kg, po after 1 hr by glucose oxidase method. The class given is functional. The procedure, abridged: as §1
Assay [25] concerns Radical scavenging activity. Description: Antioxidant activity assessed as DPPH radical scavenging activity. The class given is functional. The procedure, abridged:
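DPPH in EtOH, 200 μM, in the medium; radical loss read as absorbance decrease at 515 nm.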

Assay [26] relates to Rattus norvegicus. Briefly: Hypoglycemic activity in normal 16 hrs fasted Wistar rat assessed as reduction in serum glucose level at 50 mg/kg, po after 1 hr by glucose oxidase method. The class given is functional. The procedure, abridged: as §3
Assay [27] relates to Rattus norvegicus. Briefly: Hypoglycemic activity in normal 16 hrs fasted Wistar rat assessed as reduction in serum glucose level at 200 mg/kg, po after 3 hrs by glucose oxidase method. The class given is functional. Summed up:
as §3

Assay [28] relates to Rattus norvegicus. Briefly: Hypoglycemic activity in diabetic 16 hrs fasted Wistar rat assessed as reduction in alloxan-induced serum glucose level at 100 mg/kg, po after 3 hrs by glucose oxidase method. The class given is functional. The procedure, abridged: as §1
The subject of assay [29] is Rattus norvegicus. Description: Hypoglycemic activity in diabetic 16 hrs fasted Wistar rat assessed as reduction in alloxan-induced serum glucose level at 50 mg/kg, po after 2 hrs by glucose oxidase method. The class given is functional. The procedure, abridged: as §1

The source made the active and inactive calls. The rule behind the calls is not given here.

Regarding `C[C@@H]1O[C@@H](Oc2cc(O)c3c(=O)c(O[C@@H]4O[C@@H](C)[C@H](O)[C@@H](O)[C@H]4O)c(-c4ccc(O)cc4)oc3c2)[C@H](O)[C@H](O)[C@H]1O` [KAEMPFERITRIN], the Activity is 25.3 mmol/L in the assay on Rattus norvegicus [1]; 5.4 mmol/L with Rattus norvegicus [3]; 5 mmol/L with Rattus norvegicus [4]; 9.5 mmol/L in the assay with Rattus norvegicus [5]; 24.3 mmol/L with Rattus norvegicus [8]; 8.8 mmol/L in the assay with Rattus norvegicus [9]. Moreover, the Activity was found to be 5.9 mmol/L with Rattus norvegicus [10]; 6.2 mmol/L with Rattus norvegicus [11]; 23.5 mmol/L in the assay with Rattus norvegicus [14]; 24 mmol/L in the assay on Rattus norvegicus [15]; 4.5 mmol/L in the assay with Rattus norvegicus [16]; 6.2 mmol/L in the assay on Rattus norvegicus [17]. The Activity with Rattus norvegicus [18] was determined as 8.2 mmol/L; with Rattus norvegicus [19], 22.4 mmol/L; in the assay on Rattus norvegicus [20] it was 6.7 mmol/L; in the assay with Rattus norvegicus [21], 5.5 mmol/L; in the assay on Rattus norvegicus [22], 22.2 mmol/L; in the assay with Rattus norvegicus [24] it was 22.4 mmol/L. In addition, the Activity with Rattus norvegicus [26] stood at 5.5 mmol/L; with Rattus norvegicus [27] it was 5.1 mmol/L; with Rattus norvegicus [28], 24 mmol/L; with Rattus norvegicus [29], 25.2 mmol/L. The IC50 in assay [2] stood at 112 µM; with Liver microsomes [6], 85 µM; with Liver microsomes [12] it was 320 µM; in [23], 223 µM; in assay [25], 84 µM. Moreover, in the assay with Lung [7], the K was 86 µM. Also, the outcome with Lung [13] was Active.
On to `O=c1c(O)c(-c2ccc(O)c(O)c2)oc2cc(O)cc(O)c12` [QUERCETIN], for which the IC50 came to 80 µM in assay [2], 7.5 µM in the assay with Liver microsomes [6], 125 µM in the assay with Liver microsomes [12] and 80 µM in [23].
With `CCCCNC(=O)NS(=O)(=O)c1ccc(C)cc1` [TOLBUTAMIDE], the Activity in the assay with Rattus norvegicus [5] was found to be 7.8 mmol/L; in the assay on Rattus norvegicus [9], 6.3 mmol/L; in the assay with Rattus norvegicus [18] it was 5.9 mmol/L; in the assay with Rattus norvegicus [20] it was 5.2 mmol/L.
